In series [1] the target is T1, CYP1A1 (Homo sapiens, UniProt P04798).
T1 sequence (P04798 whole entry): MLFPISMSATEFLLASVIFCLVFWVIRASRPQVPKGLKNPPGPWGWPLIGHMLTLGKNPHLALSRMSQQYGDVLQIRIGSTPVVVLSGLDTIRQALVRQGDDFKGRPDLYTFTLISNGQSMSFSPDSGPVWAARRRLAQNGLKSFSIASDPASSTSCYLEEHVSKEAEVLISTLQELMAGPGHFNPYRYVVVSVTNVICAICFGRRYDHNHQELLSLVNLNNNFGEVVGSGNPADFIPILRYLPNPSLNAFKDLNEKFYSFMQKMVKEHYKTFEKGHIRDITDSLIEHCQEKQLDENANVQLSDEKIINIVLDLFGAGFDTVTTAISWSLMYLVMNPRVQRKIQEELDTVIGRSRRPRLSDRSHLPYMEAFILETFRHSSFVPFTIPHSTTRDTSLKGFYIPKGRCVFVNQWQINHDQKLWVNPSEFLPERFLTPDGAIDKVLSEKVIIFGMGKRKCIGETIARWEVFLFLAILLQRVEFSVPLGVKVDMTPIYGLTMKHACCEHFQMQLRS
Nature of the series: Inhibition of recombinant human CYP1A1 expressed in baker's yeast-derived microsomes (Sacchrosomes) at 10 uM using 7-ethoxyresorufin substrate by EROD assay relative to control. The following applies: probe 7-ethoxyresorufin. Put shortly:
(§1)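 Yeast microsomes carrying recombinant CYP (Sacchrosomes). Substrates per isoform are 7-ethoxyresorufin, 3-cyano-7-ethoxycoumarin, EOMCC or dibenzylfluorescein, read as endpoint fluorescence. Background from compound-only wells without enzyme is subtracted. Independent triplicate runs; α-naphthoflavone positive control.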

Series [2] concerns the target T2, CYP1B1 (Homo sapiens, UniProt Q16678).
T2 sequence (Q16678 whole entry): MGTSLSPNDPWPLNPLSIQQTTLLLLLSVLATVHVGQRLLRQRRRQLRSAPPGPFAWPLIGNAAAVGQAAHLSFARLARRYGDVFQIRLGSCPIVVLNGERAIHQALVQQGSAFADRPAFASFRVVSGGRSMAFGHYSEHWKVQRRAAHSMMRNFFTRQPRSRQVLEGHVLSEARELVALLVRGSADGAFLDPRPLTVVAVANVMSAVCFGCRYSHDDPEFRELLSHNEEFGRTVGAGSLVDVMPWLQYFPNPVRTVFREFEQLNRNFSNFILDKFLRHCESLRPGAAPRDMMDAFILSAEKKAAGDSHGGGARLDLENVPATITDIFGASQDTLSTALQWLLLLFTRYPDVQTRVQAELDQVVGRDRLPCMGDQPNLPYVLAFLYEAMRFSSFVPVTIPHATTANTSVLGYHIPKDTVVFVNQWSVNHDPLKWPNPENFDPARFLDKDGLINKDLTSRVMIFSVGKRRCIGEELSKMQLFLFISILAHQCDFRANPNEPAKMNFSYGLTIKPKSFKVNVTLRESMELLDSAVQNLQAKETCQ
Description: Inhibition of recombinant human CYP1B1 expressed in baker's yeast-derived microsomes (Sacchrosomes) at 10 uM using 7-ethoxyresorufin substrate by EROD assay relative to control. The format is ADME. The following applies: probe 7-ethoxyresorufin. Put shortly: (§2)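 Yeast microsomes carrying recombinant CYP (Sacchrosomes). […] Substrates per isoform are 7-ethoxyresorufin, 3-cyano-7-ethoxycoumarin, EOMCC or dibenzylfluorescein, read as endpoint fluorescence. Background from compound-only wells without enzyme is subtracted. Independent triplicate runs; α-naphthoflavone positive control.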

Series [3] deals with CYP2D6 (Homo sapiens, UniProt P10635). Nature of the series: Inhibition of recombinant human CYP2D6 expressed in baker's yeast-derived microsomes (Sacchrosomes) at 10 uM using 7-ethoxy-methyloxy-3-cyanocoumarin substrate by EROD assay relative to control. The following applies: probe 7-ethoxy-methyloxy-3-cyanocoumarin. The series is classed as ADME. In a few lines:
as §2

Series [4] deals with CYP3A4 (Homo sapiens, UniProt P08684). Nature of the series: Inhibition of recombinant human CYP3A4 expressed in baker's yeast-derived microsomes (Sacchrosomes) at 10 uM using dibenzylfluorescein substrate by EROD assay relative to control. The series is classed as ADME. The following applies: probe dibenzylfluorescein. Put shortly:
as §2

The target of series [5] is CYP2C9 (Homo sapiens, UniProt P11712). Nature of the series: Inhibition of recombinant human CYP2C9 expressed in baker's yeast-derived microsomes (Sacchrosomes) at 10 uM using 3-cyano-7-ethoxycoumarin substrate by EROD assay relative to control. The format is ADME. The following applies: probe 3-cyano-7-ethoxycoumarin. Put shortly: as §2
For series [6], the target named is CYP2C19 (Homo sapiens, UniProt P33261). Nature of the series: Inhibition of recombinant human CYP2C19 expressed in baker's yeast-derived microsomes (Sacchrosomes) at 10 uM using 3-cyano-7-ethoxycoumarin substrate by EROD assay relative to control. The series is classed as ADME. The settings on record: probe 3-cyano-7-ethoxycoumarin. Put shortly: as §2
For series [7], the target named is T3, CYP1A2 (Homo sapiens, UniProt P05177).
T3 sequence (P05177 whole entry): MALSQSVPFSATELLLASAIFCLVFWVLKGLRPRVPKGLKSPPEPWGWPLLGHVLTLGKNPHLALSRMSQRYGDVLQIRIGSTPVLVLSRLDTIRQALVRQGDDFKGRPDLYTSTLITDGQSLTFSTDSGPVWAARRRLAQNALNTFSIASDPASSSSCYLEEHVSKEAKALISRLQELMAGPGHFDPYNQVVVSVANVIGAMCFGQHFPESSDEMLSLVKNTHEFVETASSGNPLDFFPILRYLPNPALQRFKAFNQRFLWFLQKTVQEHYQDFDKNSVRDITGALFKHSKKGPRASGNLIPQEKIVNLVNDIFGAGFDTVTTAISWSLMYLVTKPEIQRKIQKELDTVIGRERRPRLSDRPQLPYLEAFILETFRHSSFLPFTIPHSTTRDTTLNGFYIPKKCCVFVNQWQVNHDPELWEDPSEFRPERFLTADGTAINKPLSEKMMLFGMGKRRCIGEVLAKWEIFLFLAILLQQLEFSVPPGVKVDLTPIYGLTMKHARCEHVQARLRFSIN
Description: Inhibition of recombinant human CYP1A2 expressed in baker's yeast-derived microsomes (Sacchrosomes) at 10 uM using 3-cyano-7-ethoxycoumarin substrate by EROD assay relative to control. The series is classed as ADME. The settings on record: probe 3-cyano-7-ethoxycoumarin. In a few lines: as §1

Series [8] concerns the target T1, CYP1A1. Description: Inhibition of human recombinant CYP1A1 expressed in HEK293 cells at 10 uM using 7-ethoxyresorufin substrate preincubated for 30 mins followed by substrate addition and measured after 60 mins by fluorescence assay relative to control. The series is classed as cell-based. The settings on record: HEK293 cells expressing human recombinant CYP1A1, probe 7-ethoxyresorufin. Put shortly: (§3)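 HEK293 cells adapted to suspension and transiently transfected with pcDNA3.1 plasmids carrying the individual CYP; 100×10^3 cells per well in triplicate. […] Fluorogenic substrate is then added at 5 μM and fluorescence read for 60 min.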

Series [9] has as its target T4, Cytochrome P450 1A1 (Homo sapiens, UniProt P04798).
T4 sequence (P04798 whole entry): T1 sequence (P04798 whole entry)
Nature of the series: Inhibition of human recombinant CYP1A1 expressed in HEK293 cells using 7-ethoxyresorufin substrate preincubated for 30 mins followed by substrate addition and measured after 60 mins by fluorescence assay relative to control. The series is classed as cell-based. In a few lines:
as §3

The target in series [10] is T5, Cytochrome P450 1A2 (Homo sapiens, UniProt P05177).
T5 sequence (P05177 whole entry): T3 sequence (P05177 whole entry)
Description: Inhibition of human recombinant CYP1A2 expressed in HEK293 cells using 3-cyano-7-ethoxycoumarin substrate preincubated for 30 mins followed by substrate addition and measured after 60 mins by fluorescence assay relative to control. The format is ADME, cell-based. In a few lines: as §3

For series [11], the target named is T6, Cytochrome P450 1B1 (Homo sapiens, UniProt Q16678).
T6 sequence (Q16678 whole entry): T2 sequence (Q16678 whole entry)
Description: Inhibition of human recombinant CYP1B1 expressed in HEK293 cells using 7-ethoxyresorufin substrate substrate preincubated for 30 mins followed by substrate addition and measured after 60 mins by fluorescence assay relative to control. The format is ADME, cell-based. Put shortly:
as §3

Series [12] concerns the target Cytochrome P450 2D6 (Homo sapiens, UniProt P10635). Nature of the series: Inhibition of human recombinant CYP2D6 expressed in HEK293 cells using 7-ethoxy-methyloxy-3-cyanocoumarin substrate substrate preincubated for 30 mins followed by substrate addition and measured after 60 mins by fluorescence assay relative to control. The series is classed as ADME, cell-based. Put shortly: as §3

The target in series [13] is Cytochrome P450 2C9 (Homo sapiens, UniProt P11712). Nature of the series: Inhibition of human recombinant CYP2C9 expressed in HEK293 cells using 3-cyano-7-ethoxycoumarin substrate substrate preincubated for 30 mins followed by substrate addition and measured after 60 mins by fluorescence assay relative to control. The format is ADME, cell-based. In a few lines: as §3

Series [14] has as its target Cytochrome P450 2C19 (Homo sapiens, UniProt P33261). Description: Inhibition of human recombinant CYP2C19 expressed in HEK293 cells using 3-cyano-7-ethoxycoumarin substrate substrate preincubated for 30 mins followed by substrate addition and measured after 60 mins by fluorescence assay relative to control. The series is classed as ADME, cell-based. Put shortly:
as §3

The target in series [15] is Cytochrome P450 3A4 (Homo sapiens, UniProt P08684). Description: Inhibition of human recombinant CYP3A4 expressed in HEK293 cells using dibenzylfluorescein substrate substrate preincubated for 30 mins followed by substrate addition and measured after 60 mins by fluorescence assay relative to control. The format is ADME, cell-based. Put shortly:
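HEK293 cells adapted to suspension and transiently transfected with pcDNA3.1 plasmids carrying the individual CYP; 100×10^3 cells per well in triplicate. Fluorogenic substrate is then added at 5 μM and fluorescence read for 60 min.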

What is called inhibition is the drop in the measured response relative to a control, in per cent. As usually defined, the IC50 is the point on the concentration scale where inhibition reaches its midpoint. A word on the Ki: it is the dissociation constant of the complex between target and ligand, obtained from inhibition or displacement.

The structures appear in SMILES notation.

Chain of CYP2C9 (P11712 whole entry): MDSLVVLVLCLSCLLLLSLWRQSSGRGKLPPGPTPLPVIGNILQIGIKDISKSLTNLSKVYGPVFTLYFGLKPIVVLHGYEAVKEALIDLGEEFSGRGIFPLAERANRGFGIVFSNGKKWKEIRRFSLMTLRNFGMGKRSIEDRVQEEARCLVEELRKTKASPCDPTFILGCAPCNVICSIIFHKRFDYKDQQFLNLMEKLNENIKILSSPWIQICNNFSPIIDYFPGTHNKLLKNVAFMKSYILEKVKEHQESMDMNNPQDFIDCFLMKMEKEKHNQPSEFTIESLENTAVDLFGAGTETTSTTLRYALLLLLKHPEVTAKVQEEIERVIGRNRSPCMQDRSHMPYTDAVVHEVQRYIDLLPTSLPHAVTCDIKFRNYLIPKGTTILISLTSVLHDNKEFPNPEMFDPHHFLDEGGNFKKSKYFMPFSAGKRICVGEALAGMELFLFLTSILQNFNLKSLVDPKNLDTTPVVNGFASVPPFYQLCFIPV
Chain of CYP2D6 (P10635 whole entry): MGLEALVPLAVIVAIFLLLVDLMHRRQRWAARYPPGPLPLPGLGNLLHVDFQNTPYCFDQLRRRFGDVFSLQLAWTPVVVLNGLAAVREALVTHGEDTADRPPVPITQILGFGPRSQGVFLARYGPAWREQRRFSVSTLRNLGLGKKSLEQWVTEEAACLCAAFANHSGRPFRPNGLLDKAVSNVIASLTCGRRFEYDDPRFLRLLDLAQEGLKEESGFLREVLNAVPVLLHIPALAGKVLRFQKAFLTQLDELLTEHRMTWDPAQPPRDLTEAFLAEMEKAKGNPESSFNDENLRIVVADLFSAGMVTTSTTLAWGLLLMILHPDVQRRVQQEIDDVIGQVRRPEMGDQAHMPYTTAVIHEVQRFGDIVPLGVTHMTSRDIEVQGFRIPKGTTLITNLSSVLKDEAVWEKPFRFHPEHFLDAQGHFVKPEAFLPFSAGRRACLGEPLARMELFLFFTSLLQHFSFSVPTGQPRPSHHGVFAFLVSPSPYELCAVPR
Chain of CYP2C19 (P33261 whole entry): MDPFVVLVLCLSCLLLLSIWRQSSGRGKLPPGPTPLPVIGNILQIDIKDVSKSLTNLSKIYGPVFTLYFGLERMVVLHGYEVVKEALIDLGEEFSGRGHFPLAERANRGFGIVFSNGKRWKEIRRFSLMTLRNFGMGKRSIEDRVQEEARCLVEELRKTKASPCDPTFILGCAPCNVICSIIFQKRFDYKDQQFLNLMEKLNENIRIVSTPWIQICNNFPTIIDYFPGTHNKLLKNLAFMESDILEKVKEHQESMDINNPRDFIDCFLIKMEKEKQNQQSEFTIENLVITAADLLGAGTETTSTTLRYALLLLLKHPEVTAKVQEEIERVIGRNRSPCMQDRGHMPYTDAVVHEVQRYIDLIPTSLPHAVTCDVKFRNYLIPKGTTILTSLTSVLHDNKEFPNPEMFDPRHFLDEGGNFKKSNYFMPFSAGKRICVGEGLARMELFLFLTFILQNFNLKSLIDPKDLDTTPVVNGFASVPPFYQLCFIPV
Chain of CYP3A4 (P08684 whole entry): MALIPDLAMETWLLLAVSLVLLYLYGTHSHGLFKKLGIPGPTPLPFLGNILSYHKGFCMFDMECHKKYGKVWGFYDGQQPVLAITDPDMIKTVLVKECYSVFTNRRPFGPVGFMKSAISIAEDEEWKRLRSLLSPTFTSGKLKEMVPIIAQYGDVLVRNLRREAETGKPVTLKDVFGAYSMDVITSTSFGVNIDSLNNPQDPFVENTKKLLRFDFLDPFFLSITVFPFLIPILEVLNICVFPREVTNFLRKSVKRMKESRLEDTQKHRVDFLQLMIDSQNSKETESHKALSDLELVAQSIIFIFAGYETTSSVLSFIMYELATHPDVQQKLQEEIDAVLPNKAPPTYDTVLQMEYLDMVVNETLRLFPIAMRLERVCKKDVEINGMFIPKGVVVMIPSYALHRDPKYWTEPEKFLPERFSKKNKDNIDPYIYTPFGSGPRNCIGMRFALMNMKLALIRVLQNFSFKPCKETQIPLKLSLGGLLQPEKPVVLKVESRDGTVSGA
Chain of Cytochrome P450 2C9 (P11712 whole entry): as the sequence (P11712 whole entry) above
Chain of Cytochrome P450 2D6 (P10635 whole entry): as the sequence (P10635 whole entry) above
Chain of Cytochrome P450 2C19 (P33261 whole entry): as the sequence (P33261 whole entry) above
Chain of Cytochrome P450 3A4 (P08684 whole entry): as the sequence (P08684 whole entry) above

As for `CC1(C)O[C@H]1COc1c2ccoc2cc2oc(=O)ccc12` [OXYPEUCEDANIN], the inhibition at 10 µM in [1] amounted to 56%.

For the molecule `O=c1cc(-c2ccccc2)oc2c1ccc1ccccc12` [ALPHA-NAPHTHOFLAVONE], the inhibition at 10 µM in [2] was determined as 96%; in series [3], 5%; in series [4], 6%; in series [5], 10%; in series [6], 9%.

As to `COc1cc2ccc(=O)oc2c2ccoc12` [SPHONDIN], the inhibition at 10 µM in series [1] amounted to 67%.

Regarding `CCOc1c2occc2cc2ccc(=O)oc12`, the inhibition at 10 µM in series [1] is 89%.

As for `C=CCOc1cc(OCC=C)c2ccc(=O)oc2c1`, the inhibition at 10 µM in series [1] turned out to be 69%.

`COc1ccc2c(c1OC)C(OC)N(C)c1c-2ccc2cc3c(cc12)OCO3` (stereo not given): the inhibition at 10 µM came to 90% in [1]; 7% in series [7]; 10% in [2]; 11% in series [3]; 6% in [4]; 4% in [5]. In addition, in [6], the inhibition at 10 µM amounted to 3%. Besides, in series [8], the inhibition at 1 h, 10 µM was 80%. Besides, the IC50 was 3.03 µM in [9]; 8.93 µM in [10]; 7.7 µM in [11]; over 10 µM in series [12]; over 10 µM in series [13]; over 10 µM in series [14]. The concentration for half-maximal inhibition (IC50) in [15] is over 10 µM. Also, the results for the inhibition constant (Ki) in [9] and in [10] were 3.25 µM and 9.16 µM, respectively.

Take `COc1c(O)cc2oc(-c3ccc(O)cc3)cc(=O)c2c1O` [HISPIDULIN]: in [1], the inhibition at 10 µM stood at 86%.

Turning to `COc1ccc2cc3[n+](cc2c1OC)CCc1cc2c(cc1-3)OCO2` [BERBERINE CHLORIDE], the inhibition at 10 µM in series [1] is 48%.

As to `CC1=CC(=O)c2c(O)cccc2C1=O` [PLUMBAGIN], the inhibition at 10 µM came to 55% in series [7]; 40% in series [2]; 10% in series [3]; 15% in series [4]; 11% in series [5]; 12% in [6]. Besides, the inhibition at 1 h, 10 µM in [8] was found to be 86%. Besides, the IC50 in series [9] is 2.77 µM; in series [10], 2.46 µM; in series [11] it was 6.15 µM; in series [12], over 10 µM; in [13], over 10 µM; in series [14] it was over 10 µM. In [15], the IC50 was over 10 µM. Besides, the Ki in series [9] was found to be 2.56 µM; in [10], 2.36 µM.

Take `COc1ccc2ccc(=O)oc2c1CC=C(C)C` [OSTHOLE]: in series [1], the inhibition at 10 µM was determined as 34%.
